Source: ChEMBL document CHEMBL1142947, “Gallium(III) and iron(III) complexes of alpha-N-heterocyclic thiosemicarbazones: synthesis, characterization, cytotoxicity, and interaction with ribonucleotide reductase” (J Med Chem, 2007)

Experiments:
41M = experiment: Cytotoxicity against human 41M cells after 96 hrs by MTT assay; format: cell-based
Method in brief: (§1)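 Adherent cells grown in MEM with 10% heat-inactivated FBS, 1 mM sodium pyruvate, 4 mM L-glutamine and nonessential amino acids at 37 °C, 5% CO2. Seeded at 4 × 10^3 cells/well and preincubated 24 h. Exposed 96 h to DMSO stocks serially diluted in medium (DMSO ≤0.5%). MTT added for 4 h, formazan dissolved in DMSO, read at 550 nm (ref 690 nm). IC50 interpolated from T/C curves; ≥3 independent experiments, six cultures per concentration.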

[1] = Cytotoxicity against human SKBR3 cells after 96 hrs by MTT assay; format: cell-based; conditions: SK-BR-3, 96 h; method in brief: as §1
[2] = molecular target: T1, Ribonucleoside-diphosphate reductase subunit M2 (Mus musculus) (UniProt P11157); experiment: Effect on mouse ribonucleotide reductase R2 protein measured by tyrosyl radical concentration in aerobic condition at 3 mM, 298 K after 1005 mins
T1 sequence (whole entry): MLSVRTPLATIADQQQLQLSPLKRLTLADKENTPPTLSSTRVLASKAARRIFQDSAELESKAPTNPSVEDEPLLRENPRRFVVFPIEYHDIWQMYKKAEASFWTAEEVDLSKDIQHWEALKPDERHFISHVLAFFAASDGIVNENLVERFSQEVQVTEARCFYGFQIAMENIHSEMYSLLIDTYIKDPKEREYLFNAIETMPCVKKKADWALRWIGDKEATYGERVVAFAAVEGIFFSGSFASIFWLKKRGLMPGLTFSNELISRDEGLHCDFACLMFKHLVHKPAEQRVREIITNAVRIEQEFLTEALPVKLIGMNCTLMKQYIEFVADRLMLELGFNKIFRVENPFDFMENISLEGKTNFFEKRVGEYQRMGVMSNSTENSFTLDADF
Method in brief: (§2)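 Reconstituted purified mouse R2 diluted to 30 µM monomer in 50 mM Tris/HCl pH 7.6, 100 mM KCl. Compound added from 3 mM stock (DMSO, or water for nitrates) to a final 30–33 µM (1:1 with monomer), about 1% DMSO, plus 1 mM DTT, under air at 298 K. Samples frozen in liquid nitrogen after each incubation; tyrosyl radical quantified by X-band EPR at 40 K.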

[3] = molecular target: T1, Ribonucleoside-diphosphate reductase subunit M2 (Mus musculus); experiment: Effect on mouse ribonucleotide reductase R2 protein measured by tyrosyl radical concentration in anaerobic condition at 3 mM, 298 K after 1 min
Method in brief: (§3)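 Run in an anaerobic tent with argon-bubbled, vacuum-degassed buffer (50 mM Tris/HCl pH 7.6, 100 mM KCl) and solutions. Protein degassed and diluted to a final 30 µM R2 monomer with 30 µM compound (from 3 mM stocks), 1% DMSO and 1 mM DTT freshly prepared. Incubated at 298 K for 1, 15 and 1005 min total; tyrosyl radical measured by EPR at 77 K.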

[4] = molecular target: T1, Ribonucleoside-diphosphate reductase subunit M2 (Mus musculus); experiment: Effect on mouse ribonucleotide reductase R2 protein measured by tyrosyl radical concentration in anaerobic condition at 3 mM, 298 K after 15 mins; method in brief: as §3
[5] = molecular target: T1, Ribonucleoside-diphosphate reductase subunit M2 (Mus musculus); experiment: Effect on mouse ribonucleotide reductase R2 protein measured by tyrosyl radical concentration in anaerobic condition at 3 mM, 298 K after 1005 mins; method in brief: as §3
[6] = molecular target: T1, Ribonucleoside-diphosphate reductase subunit M2 (Mus musculus); experiment: Effect on mouse ribonucleotide reductase R2 protein measured by tyrosyl radical concentration in aerobic condition at 3 mM, 298 K after 1 min; method in brief: as §2
[7] = molecular target: T1, Ribonucleoside-diphosphate reductase subunit M2 (Mus musculus); experiment: Effect on mouse ribonucleotide reductase R2 protein measured by tyrosyl radical concentration in aerobic condition at 30-33 µM, 298 K after 15 mins

SMILES | IC50 (41M) | IC50 [1] | Activity [2] | Activity [3] | Activity [4] | Activity [5] | Activity [6] | Activity [7]
C/C(=N\NC(=S)N1CCCC1)c1cnccn1 | 1.1 nM | 5 nM |  |  |  |  |  | 
C/C(=N\NC(=S)N(C)C)c1ccccn1 | 0.22 nM | 2.7 nM | 0.5 µM | 8.5 µM | 0 µM | 0 µM | 17.2 µM | 7 µM
C/C(=N\NC(=S)N(C)C)c1cnccn1 | 0.073 nM | 1.4 nM |  |  |  |  |  | 
C/C(=N\NC(=S)N1CCCC1)c1ccccn1 | 0.36 nM | 3.1 nM |  |  |  |  |  | 
C/C(=N\NC(=S)N1CCCCC1)c1cnccn1 | 0.41 nM | 2.2 nM |  |  |  |  |  | 
